One experiment relates to LNCaP. Briefly: Cytotoxicity against human LNCAP cells after 72 hrs by sulforhodamine B assay. The class given is functional, cell-based. The method, boiled down: (§1)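 Cells seeded at 5.0×10^4 cells/mL in 96-well plates, given compound in 10% DMSO (10 µL) for final 0–20 µg/mL, 72 h incubation; zero-day control plate 30 min at 37 °C. Fixed with cold 50% TCA 30 min at 4 °C, stained 0.4% sulforhodamine B in 1% acetic acid 30 min, dye solubilized in 10 mM Tris base pH 10, absorbance 515 nm.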
A general note: Sulforhodamine B stains cellular protein and so reports cell mass.

Experiment [1] is described as follows: Cytotoxicity against human Lu cells after 72 hrs by sulforhodamine B assay. Format: functional, cell-based. The method, boiled down: as §1
For another experiment, the system named is MCF7. Description: Cytotoxicity against human MCF7 cells after 72 hrs by sulforhodamine B assay. Format: functional, cell-based. As to conditions: MCF7, 72 h. The method, boiled down: as §1
Experiment [2] deals with T1, Ribosyldihydronicotinamide dehydrogenase [quinone] (Homo sapiens, UniProt P16083).
T1 sequence (P16083 whole entry): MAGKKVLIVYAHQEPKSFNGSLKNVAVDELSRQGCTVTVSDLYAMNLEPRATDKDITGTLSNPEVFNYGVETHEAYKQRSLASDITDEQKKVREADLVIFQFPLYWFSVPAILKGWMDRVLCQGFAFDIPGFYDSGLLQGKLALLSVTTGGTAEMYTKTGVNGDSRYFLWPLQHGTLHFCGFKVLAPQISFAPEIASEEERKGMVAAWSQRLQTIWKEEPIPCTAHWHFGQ
Description: Inhibition of human quinone reductase 2 expressed in Escherichia coli BL21(DE3) incubated at 23 degC by MTT assay.

For the next experiment, the target named is T2, Aromatase (Homo sapiens, UniProt P11511).
T2 sequence (P11511 whole entry): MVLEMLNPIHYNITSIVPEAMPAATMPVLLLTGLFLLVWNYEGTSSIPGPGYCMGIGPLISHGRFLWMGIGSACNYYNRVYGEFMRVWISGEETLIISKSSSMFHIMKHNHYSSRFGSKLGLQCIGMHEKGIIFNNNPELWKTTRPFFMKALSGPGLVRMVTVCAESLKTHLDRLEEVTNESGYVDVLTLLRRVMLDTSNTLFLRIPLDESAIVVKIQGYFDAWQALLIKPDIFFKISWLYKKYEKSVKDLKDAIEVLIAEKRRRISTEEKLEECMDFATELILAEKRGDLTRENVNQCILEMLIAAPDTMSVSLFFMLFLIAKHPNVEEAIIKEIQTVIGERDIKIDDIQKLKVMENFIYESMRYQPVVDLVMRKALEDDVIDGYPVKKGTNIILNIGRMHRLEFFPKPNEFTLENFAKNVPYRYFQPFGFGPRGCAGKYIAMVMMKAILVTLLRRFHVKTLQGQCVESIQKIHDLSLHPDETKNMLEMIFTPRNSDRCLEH

The nature of experiment [3]: Cytotoxicity against mouse Hepa-1c1c7 cells after 72 hrs by sulforhodamine B assay. The note with it: Hepa-1c1c7, 72 h. The class given is functional, cell-based. In outline:
as §1

The term IC50 denotes the concentration that inhibits the measured activity by half. On to `COc1cc2c(C)cc(=O)[nH]c2c(OC)c1OC`, for which the half-inhibitory concentration (IC50) in the experiment with LNCaP is over 80.3 µM; in experiment [1], over 80.3 µM; in the experiment on MCF7 it was over 80.3 µM; in experiment [2] it was 10 µM; against Aromatase, 18.5 µM; in experiment [3], over 80.3 µM.
As to `COc1cc(OC)c2c(c(C)cc(=O)n2C)c1OC`, the IC50 in the experiment on LNCaP is over 76 µM; in experiment [1], 68.5 µM; in the experiment with MCF7, over 76 µM; in experiment [2] it was 10.8 µM; on Aromatase it was 0.1 µM; in experiment [3], 70.7 µM.
For `Cc1cc(=O)n(C)c2c3c(ccc12)OCO3`, the IC50 is over 92.1 µM in the experiment with LNCaP; over 92.1 µM in experiment [1]; over 92.1 µM in the experiment on MCF7; 6.2 µM in experiment [2]; 1.25 µM at Aromatase; over 92.1 µM in experiment [3].
For `COc1cc(OC)c2[nH]c(=O)cc(C)c2c1OC`, the IC50 in the experiment with LNCaP was determined as 45.8 µM; in experiment [1], 35.3 µM; with MCF7 it was 43 µM; in experiment [2], 6 µM; on Aromatase it was 14.8 µM; in experiment [3], 34.5 µM.
For `Cc1cc(=O)n(C)c2ccccc12`, the IC50 with LNCaP is over 116 µM; in experiment [1] it was over 116 µM; in the experiment with MCF7 it was over 116 µM; in experiment [2], 18.2 µM; against Aromatase it was over 116 µM; in experiment [3] it was over 116 µM.
On to `COc1c(OC)c(OC)c2c(C)cc(=O)[nH]c2c1OC`, for which the concentration for half-maximal inhibition (IC50) in the experiment on LNCaP was over 71.7 µM; in experiment [1] it was over 71.7 µM; in the experiment with MCF7, over 71.7 µM; in experiment [2], over 500 µM; on Aromatase, 5.68 µM; in experiment [3], over 71.7 µM.
`COc1ccc2c(C)cc(=O)[nH]c2c1OC`: the 50% inhibitory concentration (IC50) with LNCaP is over 91.3 µM; in experiment [1], over 91.3 µM; in the experiment with MCF7, over 91.3 µM; in experiment [2] it was 29.3 µM; at Aromatase, 31.5 µM; in experiment [3], over 91.3 µM.
With `COc1ccc(OC)c2c(C)cc(=O)[nH]c12`, the IC50 with LNCaP was over 91.2 µM; in experiment [1], over 91.2 µM; with MCF7 it was over 91.2 µM; in experiment [2], 10.8 µM; at Aromatase, 26.8 µM; in experiment [3] it was over 91.2 µM.
With `Cc1cc(=O)n(C)c2c1C(=O)C=CC2=O`, the 50% inhibitory concentration (IC50) was 58.1 µM in the experiment on LNCaP; 49.2 µM in experiment [1]; 60.5 µM in the experiment on MCF7; over 500 µM in experiment [2]; over 98.4 µM against Aromatase; 54.1 µM in experiment [3].
As to `COc1cccc2c(C)cc(=O)[nH]c12`, the IC50 in the experiment on LNCaP is over 106 µM; in experiment [1], over 106 µM; in the experiment on MCF7 it was over 106 µM; in experiment [2], 24.1 µM; at Aromatase, over 106 µM; in experiment [3], over 106 µM.
For `COc1ccc2c(C)cc(=O)n(C)c2c1OC`, the IC50 is over 85.8 µM in the experiment with LNCaP; over 85.8 µM in experiment [1]; over 85.8 µM in the experiment on MCF7; 9.3 µM in experiment [2]; 5.76 µM on Aromatase; over 85.8 µM in experiment [3].
Regarding `COc1cccc2c(C)cc(=O)n(C)c12`, the IC50 was over 98.5 µM in the experiment with LNCaP; over 98.5 µM in experiment [1]; over 98.5 µM in the experiment with MCF7; 5.8 µM in experiment [2]; 2.02 µM on Aromatase; over 98.5 µM in experiment [3].
Consider `COc1c(OC)c(OC)c2c(c(C)cc(=O)n2C)c1OC`, for which the half-maximal inhibitory concentration (IC50) is over 68.2 µM in the experiment with LNCaP; over 68.2 µM in experiment [1]; over 68.2 µM in the experiment on MCF7; over 500 µM in experiment [2]; 0.76 µM against Aromatase; over 68.2 µM in experiment [3].
On to `Cc1cc(=O)[nH]c2ccccc12`, for which the IC50 is over 126 µM with LNCaP; over 126 µM in experiment [1]; over 126 µM with MCF7; over 500 µM in experiment [2]; over 126 µM against Aromatase; over 126 µM in experiment [3].
Take `COc1cc(=O)n(C)c2c3c(ccc12)OCO3` [CASIMIROIN]: the IC50 with LNCaP was over 85.8 µM; in experiment [1], over 85.8 µM; in the experiment with MCF7, over 85.8 µM; in experiment [2], 54.1 µM; against Aromatase, 3.92 µM; in experiment [3], over 85.8 µM.
Take `COc1cc(OC)c2c(c1)c(C)cc(=O)n2C`: the IC50 in the experiment with LNCaP is over 85.8 µM; in experiment [1], over 85.8 µM; in the experiment on MCF7 it was over 85.8 µM; in experiment [2] it was 1.9 µM; at Aromatase it was 0.96 µM; in experiment [3] it was over 85.8 µM.
Turning to `COc1ccc(OC)c2c1c(C)cc(=O)n2C`, the IC50 in the experiment on LNCaP was over 85.7 µM; in experiment [1], over 85.7 µM; with MCF7, over 85.7 µM; in experiment [2], 4.1 µM; at Aromatase it was 0.96 µM; in experiment [3], over 85.7 µM.
Turning to `Cc1cc(=O)[nH]c2c3c(ccc12)OCO3`, the IC50 with LNCaP is over 98.5 µM; in experiment [1], over 98.5 µM; with MCF7 it was over 98.5 µM; in experiment [2], 10.8 µM; against Aromatase it was over 98.5 µM; in experiment [3] it was over 98.5 µM.
`COc1cc(OC)c2[nH]c(=O)cc(C)c2c1`: the IC50 in the experiment with LNCaP is over 91.3 µM; in experiment [1], over 91.3 µM; in the experiment with MCF7, over 91.3 µM; in experiment [2], 8.8 µM; against Aromatase, over 91.3 µM; in experiment [3] it was over 91.3 µM.
`COc1cc2c(C)cc(=O)n(C)c2c(OC)c1OC`: the IC50 is over 76 µM in the experiment on LNCaP; over 76 µM in experiment [1]; over 76 µM in the experiment on MCF7; 7 µM in experiment [2]; 2.72 µM on Aromatase; over 76 µM in experiment [3].

These data come from ChEMBL document CHEMBL1153344, “Synthesis of casimiroin and optimization of its quinone reductase 2 and aromatase inhibitory activities” (J Med Chem, 2009).
